# Shown are actives, neighbours in structure and some others; about 5.5% of the full set was active somewhere.
# Ecoli WT expand = E. coli BW25113 growth inhibition, expanded screen; OD600 absorbance; growth inhibition, % at 100 µM; actives 0.15% (n = 98,000);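 active = growth inhibition above about 50% at one test dose, limit read from the data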;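 also: growth measured after 20 h incubation at 37 °C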
# PLAP act = human PLAP activation. actives 1.2% (n = 96,000). P05187. purified PLAP enzyme, luminescent substrate read-out; active compounds read high. activation fold at 20 µM; in the data active = activation fold above about 2
# PostGolgi ctrl = inhibits growth of the yeast control strain | efflux-deficient yeast background strain, growth absorbance A615, 16 h | inhibition, % at 10 µM | actives 5% (n = 98,000) | AID 738
# HePTP inhibitor = blocks human HePTP tyrosine phosphatase. inhibition, % at 20 µM. recombinant HePTP phosphatase activity, OD absorbance. P35236. actives 0.64% (n = 110,000); in the data active = inhibition above about 50%;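 also: plate controls were vehicle for no effect and reference inhibitor for full effect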
# Target sequence (P35236 whole entry, looked up): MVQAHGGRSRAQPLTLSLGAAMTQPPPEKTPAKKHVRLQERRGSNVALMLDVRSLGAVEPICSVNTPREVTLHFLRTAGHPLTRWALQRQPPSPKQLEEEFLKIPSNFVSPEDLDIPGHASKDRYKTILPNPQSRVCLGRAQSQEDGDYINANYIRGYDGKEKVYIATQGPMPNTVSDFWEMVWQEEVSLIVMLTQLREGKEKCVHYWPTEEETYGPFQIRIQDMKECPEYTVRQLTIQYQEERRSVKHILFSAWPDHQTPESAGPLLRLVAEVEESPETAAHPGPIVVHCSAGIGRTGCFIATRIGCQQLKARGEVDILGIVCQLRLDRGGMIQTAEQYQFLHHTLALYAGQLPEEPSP
# PostGolgi yeast = growth inhibition of a yeast mutant, post-Golgi transport screen | actives 0.9% (n = 98,000) | inhibition, % at 10 µM | post-Golgi transport phenotypic cell assay;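 also: yeast cells grown in 1536-well plates; yeast grown about 18 h at 30C before absorbance read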
# Ecoli tolC = growth inhibitors of E. coli BW25113 tolC mutant; growth inhibition, % at 10 µM (by protocol); OD615; actives 2.2% (n = 65,000);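 active = growth inhibition at or above a cutoff equal to the mean over every tested compound plus 3 SD, cut at about 60% in these data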;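 also: growth measured after 20 h incubation at 37 °C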
#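 Signal: optical density read at 615 nm; Assay system: E. coli ΔtolC::kan strain BW25113; Times: 20 h incubation with compound, 37 °C; Dosing: 10 µM final, single dose.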
# Numbers without * were called inactive; · = no result given. Rule as the data show it, unless noted: active = inhibition above about 30%; inactive = the rest.
SMILES,Ecoli WT expand,PLAP act,PostGolgi ctrl,HePTP inhibitor,PostGolgi yeast,Ecoli tolC
CCCC(=O)N1CCN(c2ccc([N+](=O)[O-])cc2Cl)CC1,·,·,·,-4,·,·
CCCCNc1ccccc1C(=O)OCC(=O)Nc1ccc(S(N)(=O)=O)cc1,-3,2.1*,4,·,-7,·
S=c1[nH]nc(-c2ccncc2)n1-c1ccccc1,·,·,·,12,·,·
Cc1ccc(-c2noc(CCCc3ccccc3)n2)cc1,7,1.1,-7,·,-11,·
Fc1ccc(CSc2nc3ccccc3[nH]2)c2ccccc12,-4,1.1,47*,·,2,·
C(=C\CSc1ncn[nH]1)/CSc1ncn[nH]1,16,2.7*,2,-9,5,-4
Cc1cc(-c2nnc3n2N=C(c2ccc(-c4ccccc4)cc2)CS3)n[nH]1,-4,1.1,21,·,-4,92*
CC(C)C1C(c2ccccc2)N(C)C(c2ccccc2)CC1(O)c1ccccc1 (stereo not given),-6,0.8,33*,·,-11,·
COc1ccc2[nH]c3c(N4CC(C)OC(C)C4)ncnc3c2c1 (stereo not given),10,1.1,5,·,-3,·
Cc1cccc(N(C)C(=O)CCS(=O)(=O)c2cccc3nonc23)c1,3,1,-5,4,26,-2
Cc1ccccc1C(=O)Nc1cccc(NC(=O)c2ccc(-c3ccc([N+](=O)[O-])cc3C)o2)c1,·,·,·,-4,·,·
O=C(O)C(Cc1c[nH]c2ccccc12)NS(=O)(=O)c1ccccc1[N+](=O)[O-] (stereo not given),·,·,·,14,·,·
COc1ccccc1N1CCN(C2CC(=O)N(c3cc(Cl)cc(Cl)c3)C2=O)CC1 (stereo not given),·,·,·,-8,·,·
Cc1ccccc1Oc1ncccc1C(=O)/C(C#N)=C/N(C)C,-6,1,2,·,-1,·
COc1ccc(-c2nc(C#N)c(N3CCCCCC3)o2)cc1OC,-4,1.5,34*,4,13,55
O=C(Nc1ccccc1)N1CCCC(c2nc(-c3ccc(F)cc3)no2)C1 (stereo not given),-14,0.9,23,·,-4,·
O=C1NC(=S)N(c2ccccc2F)C(=O)/C1=C/c1ccc(OCc2cccc(C(=O)O)c2)cc1,·,·,·,102*,·,·
CCN(CC)c1ccc(NC(=O)c2cccs2)cc1,·,·,·,-22,·,·
OCCN1CCN(Cc2cc(Cl)c3cccnc3c2O)CC1,21,2.2*,-1,·,-1,·
COc1cccc(N2CCN(c3ncnc4c3[nH]c3ccc(F)cc34)CC2C)c1 (stereo not given),-14,1.1,96*,12,66*,-1
COc1ccc(/C=C/C(=O)NCc2ccc(Cl)cc2)cc1,·,·,·,7,·,·
COc1cccc(-n2c(C)nc3c(cnn3-c3ccc(C)cc3)c2=O)c1,1,0.9,7,-7,18,1
Cc1ccc(N(CN2CCCC2=O)C(=O)c2ccc(OC(C)C)cc2)cc1,-12,1.6,32*,0,-1,6
COc1ccc(Cc2nc(-c3ccc(Br)cc3)no2)cc1,-1,0.9,13,-7,-9,38
Cc1ccc(CNCc2cc3c(C(C)(C)C)nn(-c4ccccc4)c3[nH]c2=O)cc1,1,2.1*,13,·,0,·
SMILES,Ecoli WT expand,PLAP act,PostGolgi ctrl,HePTP inhibitor,PostGolgi yeast,Ecoli tolC
CCOC(=O)C1=C(C)N=c2s/c(=C\c3cccs3)c(=O)n2C1c1ccc(F)cc1 (stereo not given),·,·,·,5,·,·
O=C(COC(=O)Cc1ccc2c(c1)OCCO2)Nc1ccc(S(=O)(=O)N2CCCC2)cc1,1,0.8,4,·,2,·
COC(=O)C1=C(C)N=c2s/c(=C\c3ccc4c(c3)OCO4)c(=O)n2C1/C=C/c1ccccc1 (stereo not given),·,·,·,-9,·,·
CCCCn1c(SCC(=O)NCc2ccccc2)nc2ccc(N3CCOCC3)cc2c1=O,-6,1.4,35*,8,-5,7
COCCNS(=O)(=O)c1ccc(OC)c(Br)c1,·,·,·,7,·,·
O=C(COc1ccccc1[N+](=O)[O-])Nc1cc(Cl)cc(Cl)c1,·,·,·,9,·,·
Cc1oc2c(cc(NS(=O)(=O)c3ccc4c5c(cccc35)C(=O)N4)c3ccccc32)c1C(=O)OC(C)C,-8,1.2,17,·,-3,·
Cc1cc(C)c(C)c(OCCCCCCN2CCCC2)c1,·,·,·,-1,·,·
COc1ccccc1/C=N/NC(=Nc1ccc(C)cc1)c1nc2ccccc2s1,-12,1,21,·,-2,·
Cc1[nH]nc(N=CC2=C(O)CC(c3ccco3)CC2=O)c1-c1ccccc1 (stereo not given),-3,0.9,45*,-5,4,19
COC(=O)CSc1nc2cc3c(cc2cc1C)OCCO3,0,1,36*,5,6,-2
Cn1nnc2cc(C(=O)NC(C)(C)C)ccc21,3,1,37*,-12,4,-9
Cc1cc2ncn(CC(O)COc3cccc(C(=O)O)c3)c2cc1C (stereo not given),5,1.5,-7,6,35*,-19
Cc1cc(C)n(C(C[N+](=O)[O-])c2ccc(Cl)cc2)n1 (stereo not given),100*,1.5,4,·,-2,·
CSc1nc2ccccc2n1Cc1c(Cl)cccc1Cl,5,0.9,34*,·,5,·
Cc1cc(/C=C(/C#N)c2cccc(F)c2)c(C)n1-c1cccnc1,-3,1.6,37*,14,-2,99*
Cc1ccc(Cn2nnc3c(=O)[nH]c(C(=O)NCc4ccco4)nc32)cc1,-11,2*,2,1,-3,24
c1ccc(-c2nc(-c3ccncc3)no2)cc1,6,0.8,10,8,4,16
Cc1cccc(-n2ncc3c(N(C)C4CCCCC4)ncnc32)c1,·,·,·,9,·,94*
CCn1c(CNc2ccccc2Cl)nnc1SCCN1CCCCC1,2,1.5,16,9,2,-2
Cc1ccc(N/C=C(/C#N)c2ccsc2)cc1C,-3,1.1,39*,·,-2,·
CCn1c(=O)c2cc(C(=O)N3CCN(C(=O)c4ccco4)CC3)sc2c2ccccc21,·,·,·,3,·,98*
Cc1ccc(Cl)c(OCCCCN(C)Cc2ccccc2)c1,12,1.3,34*,·,93*,·
O=C1CC(c2ccc(F)cc2)Sc2ccccc2N1 (stereo not given),3,·,12,·,-3,8
O=Cc1cn(CCOc2ccccc2F)c2ccccc12,·,·,·,3,·,·
SMILES,Ecoli WT expand,PLAP act,PostGolgi ctrl,HePTP inhibitor,PostGolgi yeast,Ecoli tolC
CCOc1cc(/C=C2/SC(=S)N(C)C2=O)ccc1OC(=O)c1ccc(C)cc1,·,·,·,-11,·,·
O=C(c1cccc(F)c1)N1CCN(c2cc(N3CCOCC3)c(F)cc2[N+](=O)[O-])CC1,·,·,·,0,·,·
CC1=NN(c2ccc(Cl)c(Cl)c2)C(=O)/C1=C/c1ccc2c(c1)OCO2,·,·,·,9,·,·
CC(C(=O)Nc1ccc(I)cc1)N1C(=O)c2ccccc2C1=O (stereo not given),·,·,·,39,·,·
CCOC(=O)c1cc(CC)sc1N,15,1.1,30*,12,0,-9
COc1cccc(-c2nn(C)c3sc(C(=O)NCc4ccc(C)o4)cc23)c1,-16,1.6,19,-2,11,36
CCOC(=O)C(C)Oc1ccc2c(C)cc(=O)oc2c1C(C)=O (stereo not given),-1,1.1,3,5,33*,9

# Assay outcomes from PubChem.
